Experimental data: ChEMBL document CHEMBL1129534, “Antitumor agents. 163. Three-dimensional quantitative structure-activity relationship study of 4'-O-demethylepipodophyllotoxin analogs using the modified CoMFA/q2-GRS approach” (J Med Chem, 1996)
Values joined by “and” are separate entries in the source; they are usually repeats but may differ in a detail not shown here. Equal entries are not always repeated.

Biological target: DNA topoisomerase II (Homo sapiens) (UniProt P11388+Q02880)
Assay: Compound tested for ability to form a cellular covalent topoisomerase II-DNA complex.
Assay type: functional
Outline: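 Read-out is intracellular covalent topoisomerase II–DNA complex formation, scored as the percentage of cellular protein–DNA complex formed (PCPDCF). For CoMFA modelling the values were transformed to ln(PCPDCF + 1).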

Structure (SMILES) | Protein-DNA complex formation
COc1cc([C@@H]2c3cc4c(cc3[C@@H](NC[C@H](C)O)[C@H]3COC(=O)[C@H]23)OCO4)cc(OC)c1O | 167%
COc1cc([C@@H]2c3cc4c(cc3[C@@H](Nc3cccc(N)c3)[C@H]3COC(=O)[C@H]23)OCO4)cc(OC)c1O | 140%
COc1cc([C@@H]2c3cc4c(cc3[C@@H](NC(=O)c3ccc([N+](=O)[O-])cc3)[C@H]3COC(=O)[C@H]23)OCO4)cc(OC)c1O | 160%
COc1cc([C@@H]2c3cc4c(cc3[C@@H](NCCO)[C@H]3COC(=O)[C@H]23)OCO4)cc(OC)c1O | 121%
COc1cc([C@@H]2c3cc4c(cc3[C@@H](NC(=O)c3ccccc3O)[C@H]3COC(=O)[C@H]23)OCO4)cc(OC)c1O | 160%
COc1cc([C@@H]2c3cc4c(cc3[C@@H](Nc3ccc(C(=O)O)cc3)[C@H]3COC(=O)[C@H]23)OCO4)cc(OC)c1O | 6.9% and 1.9%
COCCN[C@@H]1c2cc3c(cc2[C@@H](c2cc(OC)c(O)c(OC)c2)[C@H]2C(=O)OC[C@@H]21)OCO3 | 111%
COc1cc([C@@H]2c3cc4c(cc3[C@@H](Nc3cccnc3)[C@H]3COC(=O)[C@H]23)OCO4)cc(OC)c1O | 148%
COc1cc([C@@H]2c3cc4c(cc3[C@@H](NC(=O)c3ccccc3F)[C@H]3COC(=O)[C@H]23)OCO4)cc(OC)c1O | 128%
CCCN[C@@H]1c2cc3c(cc2[C@@H](c2cc(OC)c(O)c(OC)c2)[C@H]2C(=O)OC[C@@H]21)OCO3 | 69.7%
COc1cc([C@@H]2c3cc4c(cc3[C@@H](Nc3ccc([N+](=O)[O-])cc3)[C@H]3COC(=O)[C@H]23)OCO4)cc(OC)c1O | 323%
C=CCN[C@@H]1c2cc3c(cc2[C@@H](c2cc(OC)c(O)c(OC)c2)[C@H]2C(=O)OC[C@@H]21)OCO3 | 84.1%
COc1cc([C@@H]2c3cc4c(cc3[C@H](N)[C@H]3COC(=O)[C@H]23)OCO4)cc(OC)c1O | 8%
COc1cc([C@@H]2c3cc4c(cc3[C@@H](NCc3ccccc3N)[C@H]3COC(=O)[C@H]23)OCO4)cc(OC)c1O | 184%
COc1cc([C@@H]2c3cc4c(cc3[C@@H](OC(=O)c3ccc(N)cc3)[C@H]3COC(=O)[C@H]23)OCO4)cc(OC)c1O | 94%
COc1cc([C@@H]2c3cc4c(cc3[C@@H](Nc3ccccc3F)[C@H]3COC(=O)[C@H]23)OCO4)cc(OC)c1O | 121%
COc1cc([C@@H]2c3cc4c(cc3[C@@H](Oc3ccc(O)cc3)[C@H]3COC(=O)[C@H]23)OCO4)cc(OC)c1O | 34%
CCOC(=O)c1ccc(N[C@@H]2c3cc4c(cc3[C@@H](c3cc(OC)c(O)c(OC)c3)[C@H]3C(=O)OC[C@@H]32)OCO4)cc1 | 207%
COc1cc([C@@H]2c3cc4c(cc3[C@@H](O)[C@H]3COC(=O)[C@H]23)OCO4)cc(OC)c1O | 42.2%
COc1cc([C@@H]2c3cc4c(cc3[C@@H](Nc3ccc(Cl)cc3)[C@H]3COC(=O)[C@H]23)OCO4)cc(OC)c1O | 99%
COc1cc([C@@H]2c3cc4c(cc3[C@@H](Nc3cnc5ccccc5c3)[C@H]3COC(=O)[C@H]23)OCO4)cc(OC)c1O | 123%

Structure (SMILES) | Protein-DNA complex formation
COc1ccc(N[C@@H]2c3cc4c(cc3[C@@H](c3cc(OC)c(O)c(OC)c3)[C@H]3C(=O)OC[C@@H]32)OCO4)cc1OC | 180%
COc1cc([C@@H]2c3cc4c(cc3[C@@H](NC(=O)c3ccc(C#N)cc3)[C@H]3COC(=O)[C@H]23)OCO4)cc(OC)c1O | 159%
COc1cc([C@@H]2c3cc4c(cc3[C@@H](O[C@@H]3O[C@@H]5CO[C@@H](C)O[C@H]5[C@H](O)[C@H]3O)[C@H]3COC(=O)[C@H]23)OCO4)cc(OC)c1O | 100%
COc1cc([C@@H]2c3cc4c(cc3[C@@H](NCc3cccc(C#N)c3)[C@H]3COC(=O)[C@H]23)OCO4)cc(OC)c1O | 225%
COc1cc([C@@H]2c3cc4c(cc3[C@@H](NCc3cccc([N+](=O)[O-])c3)[C@H]3COC(=O)[C@H]23)OCO4)cc(OC)c1O | 130%
COc1cc([C@@H]2c3cc4c(cc3[C@@H](NCc3cccc(F)c3)[C@H]3COC(=O)[C@H]23)OCO4)cc(OC)c1O | 216%
COC(=O)c1cc(N[C@@H]2c3cc4c(cc3[C@@H](c3cc(OC)c(O)c(OC)c3)[C@H]3C(=O)OC[C@@H]32)OCO4)ccc1O | 83%
COc1cc([C@@H]2c3cc4c(cc3[C@@H](NC(=O)c3ccc(N)cc3)[C@H]3COC(=O)[C@H]23)OCO4)cc(OC)c1O | 120%
COc1cc([C@@H]2c3cc4c(cc3[C@@H](OC(=O)c3cccc(N)c3)[C@H]3COC(=O)[C@H]23)OCO4)cc(OC)c1O | 100%
COC(=O)c1ccc(N[C@@H]2c3cc4c(cc3[C@@H](c3cc(OC)c(O)c(OC)c3)[C@H]3C(=O)OC[C@@H]32)OCO4)cc1O | 129%
COc1cc([C@@H]2c3cc4c(cc3[C@@H](NCc3cccc(Cl)c3)[C@H]3COC(=O)[C@H]23)OCO4)cc(OC)c1O | 159%
COc1cc([C@@H]2c3cc4c(cc3[C@@H](Nc3cccc(C(C)=O)c3)[C@H]3COC(=O)[C@H]23)OCO4)cc(OC)c1O | 150%
COc1cc([C@@H]2c3cc4c(cc3[C@@H](Nc3cc(F)cc(F)c3)[C@H]3COC(=O)[C@H]23)OCO4)cc(OC)c1O | 115%
COc1cc([C@@H]2c3cc4c(cc3[C@@H](NC(=O)c3ccc(F)cc3)[C@H]3COC(=O)[C@H]23)OCO4)cc(OC)c1O | 117%
COc1cc([C@@H]2c3cc4c(cc3[C@@H](Nc3ccccc3)[C@H]3COC(=O)[C@H]23)OCO4)cc(OC)c1O | 243%
COc1cccc(N[C@@H]2c3cc4c(cc3[C@@H](c3cc(OC)c(O)c(OC)c3)[C@H]3C(=O)OC[C@@H]32)OCO4)c1 | 104%
COc1cc([C@@H]2c3cc4c(cc3[C@@H](OC(=O)c3ccccc3)[C@H]3COC(=O)[C@H]23)OCO4)cc(OC)c1O | 94%
COc1cc([C@@H]2c3cc4c(cc3[C@@H](Nc3ccc(F)cc3)[C@H]3COC(=O)[C@H]23)OCO4)cc(OC)c1O | 213%
COc1cc([C@@H]2c3cc4c(cc3[C@@H](Nc3cccc([N+](=O)[O-])c3)[C@H]3COC(=O)[C@H]23)OCO4)cc(OC)c1O | 230%
COc1cc([C@@H]2c3cc4c(cc3[C@@H](Nc3ccc(N)cc3)[C@H]3COC(=O)[C@H]23)OCO4)cc(OC)c1O | 330%
COc1cc([C@@H]2c3cc4c(cc3[C@@H](Oc3ccc(F)cc3)[C@H]3COC(=O)[C@H]23)OCO4)cc(OC)c1O | 57%

Structure (SMILES) | Protein-DNA complex formation
COc1cc([C@@H]2c3cc4c(cc3[C@@H](Nc3ccc5c(c3)OCO5)[C@H]3COC(=O)[C@H]23)OCO4)cc(OC)c1O | 164%
COc1cc([C@@H]2c3cc4c(cc3[C@@H](Nc3ccc(O)cc3)[C@H]3COC(=O)[C@H]23)OCO4)cc(OC)c1O | 211%
COc1cc([C@@H]2c3cc4c(cc3[C@@H](N)[C@H]3COC(=O)[C@H]23)OCO4)cc(OC)c1O | 36.4%
COc1cc([C@@H]2c3cc4c(cc3[C@@H](N[C@@H](C)CO)[C@H]3COC(=O)[C@H]23)OCO4)cc(OC)c1O | 162%
COc1cc([C@@H]2c3cc4c(cc3[C@@H](Nc3cccc(CO)c3)[C@H]3COC(=O)[C@H]23)OCO4)cc(OC)c1O | 235%
COc1cc([C@@H]2c3cc4c(cc3[C@@H](NC(=O)c3cccc([N+](=O)[O-])c3)[C@H]3COC(=O)[C@H]23)OCO4)cc(OC)c1O | 86%
COc1cc(CN[C@@H]2c3cc4c(cc3[C@@H](c3cc(OC)c(O)c(OC)c3)[C@H]3C(=O)OC[C@@H]32)OCO4)cc(OC)c1 | 144%
COc1cc([C@@H]2c3cc4c(cc3[C@@H](NC(=O)c3ccccc3)[C@H]3COC(=O)[C@H]23)OCO4)cc(OC)c1O | 177%
COc1cc([C@@H]2c3cc4c(cc3[C@@H](Nc3cc(N)ccc3O)[C@H]3COC(=O)[C@H]23)OCO4)cc(OC)c1O | 11%
CCOC(=O)c1ccccc1N[C@@H]1c2cc3c(cc2[C@@H](c2cc(OC)c(O)c(OC)c2)[C@H]2C(=O)OC[C@@H]21)OCO3 | 4%
COc1cc([C@@H]2c3cc4c(cc3[C@@H](NCc3ccc([N+](=O)[O-])cc3)[C@H]3COC(=O)[C@H]23)OCO4)cc(OC)c1O | 216%
COc1cc([C@@H]2c3cc4c(cc3[C@@H](NCc3cccc(N)c3)[C@H]3COC(=O)[C@H]23)OCO4)cc(OC)c1O | 191%
COc1cc([C@@H]2c3cc4c(cc3[C@@H](NC(=O)c3ccc(C(C)=O)cc3)[C@H]3COC(=O)[C@H]23)OCO4)cc(OC)c1O | 124%
COc1cc([C@@H]2c3cc4c(cc3[C@@H](Nc3cc(C(F)(F)F)cc(C(F)(F)F)c3)[C@H]3COC(=O)[C@H]23)OCO4)cc(OC)c1O | 21%
COc1cc([C@@H]2c3cc4c(cc3[C@@H](Nc3cccc(Cl)c3)[C@H]3COC(=O)[C@H]23)OCO4)cc(OC)c1O | 51%
COc1cc([C@@H]2c3cc4c(cc3[C@@H](Nc3cccc(O)c3)[C@H]3COC(=O)[C@H]23)OCO4)cc(OC)c1O | 290%
COc1cc([C@@H]2c3cc4c(cc3[C@@H](Nc3cc([N+](=O)[O-])ccc3O)[C@H]3COC(=O)[C@H]23)OCO4)cc(OC)c1O | 15%
COc1cc([C@@H]2c3cc4c(cc3[C@@H](NCc3ccc(C(F)(F)F)cc3)[C@H]3COC(=O)[C@H]23)OCO4)cc(OC)c1O | 99%
COc1cc([C@@H]2c3cc4c(cc3[C@@H](Nc3ccc(C#N)cc3)[C@H]3COC(=O)[C@H]23)OCO4)cc(OC)c1O | 211%
CCOC(=O)CC[C@H](NC(=O)c1ccc(N[C@@H]2c3cc4c(cc3[C@@H](c3cc(OC)c(O)c(OC)c3)[C@H]3C(=O)OC[C@@H]32)OCO4)cc1)C(=O)OCC | 83%
COc1cc([C@@H]2c3cc4c(cc3[C@H](NCCO)[C@H]3COC(=O)[C@H]23)OCO4)cc(OC)c1O | 0%
